According to ChEMBL document CHEMBL1139834, “Synthesis and structure-activity relationships of new benzodioxinic lactones as potential anticancer drugs” (J Med Chem, 2007):

Legend:
Format in all cases: functional
[1] = system: L1210; experiment: Cell cycle arrest in mouse L1210 cell line by accumulation at 8N phase at 5 uM after 24 hrs
How it was run: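 L1210 cells in RPMI 1640 with 2 mM L-glutamine, penicillin, streptomycin and 20% heat-inactivated horse serum, 5% CO2, 37 °C, exposed to several drug concentrations. Cells fixed in 70% ethanol, washed, stained 30 min at room temperature with propidium iodide plus RNAse in PBS, then flow cytometry. Read-out is percentage of cells in each cycle phase after 24 h exposure.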

[2] = system: OVCAR-5; experiment: Antitumor activity against human OVCAR5 cell line
How it was run: (§1)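 Human tumour cell line panel. GI50 is the concentration giving 50% growth inhibition, averaged over at least two determinations. LC50 is the concentration killing 50% of cells in a […] assay.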

[3] = system: U-251; experiment: Antitumor activity against human U251 cell line
How it was run: (§2)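 Human tumour cell lines from a selected panel. GI50 is the concentration giving 50% growth inhibition, averaged from at least two determinations. LC50 is the concentration killing 50% of cells in a […] assay.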

[4] = system: LOX IMVI; experiment: Antitumor activity against human LOX IMVI cell line; how it was run: as §1
[5] = system: HT-29; experiment: Antitumor activity against human HT29 cell line
[6] = system: SK-MEL-5; experiment: Antitumor activity against human SKMEL5 cell line; how it was run: as §1
[7] = system: MDA-N; experiment: Antitumor activity against human MDA-N cell line; how it was run: as §1
[8] = system: SN12C; experiment: Antitumor activity against human SN12C cell line; how it was run: as §1
[9] = Antitumor activity against human IGROVI cell line; how it was run: as §1
[10] = system: SR; experiment: Antitumor activity against human SR cell line; how it was run: as §2
[11] = system: TK-10; experiment: Antitumor activity against human TK10 cell line; how it was run: as §2
[12] = system: MDA-MB-231; experiment: Antitumor activity against human MDA-MB-231 cell line; how it was run: as §1
[13] = system: HOP-62; experiment: Antitumor activity against human HOP62 cell line; how it was run: as §1
[14] = system: MDA-MB-435; experiment: Antitumor activity against human MDA-MB-435 cell line; how it was run: as §1
[15] = system: NCI-H322M; experiment: Antitumor activity against human NCI-H322M cell line; how it was run: as §1
[16] = system: SNB-19; experiment: Antitumor activity against human SNB19 cell line; how it was run: as §1
[17] = system: T47D; experiment: Antitumor activity against human T47D cell line; how it was run: as §2
[18] = read-out: LC50 (the source's name)

## CCCCc1c2c(c(C)c3c1C(=O)OC3)Oc1ccccc1O2
[1]
  Activity: 67%
[2]
  GI50: 7.59 µM
[2]; [18]
  CC50: 100 µM
[3]
  GI50: 0.525 µM
[3]; [18]
  CC50: 40 µM
[4]
  GI50: 1.23 µM
[4]; [18]
  CC50: 100 µM
[5]
  GI50: 0.331 µM
[5]; [18]
  CC50: 100 µM
[6]
  GI50: 0.427 µM
[6]; [18]
  CC50: 100 µM
[7]
  GI50: 0.117 µM
[7]; [18]
  CC50: 60 µM
[8]
  GI50: 1.26 µM
[8]; [18]
  CC50: 100 µM
[9]
  GI50: 0.282 µM
[9]; [18]
  CC50: 10 µM
[10]
  GI50: 0.132 µM
[10]; [18]
  CC50: 100 µM
[11]
  GI50: 1.51 µM
[11]; [18]
  CC50: 100 µM
[12]
  GI50: 2.34 µM
[12]; [18]
  CC50: 100 µM
[13]
  GI50: 1.45 µM
[13]; [18]
  CC50: 100 µM
[14]
  GI50: 0.158 µM
[14]; [18]
  CC50: 40 µM
[15]
  GI50: 0.933 µM
[15]; [18]
  CC50: 100 µM
[16]
  GI50: 0.589 µM
[16]; [18]
  CC50: 100 µM
[17]
  GI50: 6.46 µM
[17]; [18]
  CC50: 100 µM
